Test results as given in ChEMBL document CHEMBL4049388, “Facile and efficient access to Androsten-17-(1',3',4')-pyrazoles and Androst-17β-(1',3',4')-pyrazoles via Vilsmeier reagents, and their antiproliferative activity evaluation in vitro” (Eur J Med Chem, 2017).
Calls of active or inactive are those of the source. No cut-off for these calls is given here.

Tests used:
[1] = tested on: MCF7; experiment: Cytotoxicity against human MCF7 cells after 72 hrs by SRB assay; assay type: functional, cell-based; settings: MCF7, 72 h
Method in brief: (§1)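 SRB assay on 293T, A549, Hela and MCF-7 cells, with cisplatin as reference control. IC50 calculated for each compound from triplicate assays.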

[2] = tested on: HeLa; experiment: Induction of apoptosis in human HeLa cells assessed as total cells at viable stage at 5 uM after 24 hrs by Annexin-V-FITC/propidium iodide staining based flow cytometry (reference value: 96.16%); assay type: functional
Method in brief: (§2)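 Hela cells seeded at 10^6 per well and stabilized 24 h at 37 °C, 5% CO2. Then treated 24 h at 2.5, 5.0 or 7.5 μM, DMSO negative control. Cells washed in cold PBS, resuspended at 1×10^6 cells/mL in cold binding buffer, stained with annexin V-FITC then PI for 15 min in dark, analysed by flow cytometry.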

[3] = tested on: HeLa; experiment: Induction of apoptosis in human HeLa cells assessed as irregular nucleus at 7.5 uM after 48 hrs by Hoechst 33342 staining based fluorescence microscopic method; assay type: functional, cell-based
Method in brief: (§3)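 Hela cells seeded at 10^6 per well on cover slips and incubated 16 h. Then exposed 48 h at 2.5, 5.0 or 7.5 μM, DMSO negative control. Cells fixed in 4% paraformaldehyde for 15 min, washed in PBS, stained with Hoechst 33342 for 10 min. Nuclear morphology viewed by fluorescence microscopy, ex 350 nm / em 460 nm.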

[4] = tested on: HeLa; experiment: Induction of apoptosis in human HeLa cells assessed as total cells at late apoptotic stage at 2.5 uM after 24 hrs by Annexin-V-FITC/propidium iodide staining based flow cytometry (reference value: 0.03%); assay type: functional; method in brief: as §2
[5] = tested on: HeLa; experiment: Cell cycle arrest in human HeLa cells assessed as accumulation at G1 phase at 5 uM after 24 hrs by propidium iodide staining based flow cytometry (reference value: 56.72%); assay type: functional
[6] = tested on: HeLa; experiment: Induction of apoptosis in human HeLa cells assessed as gated cells at necrotic stage at 5 uM after 24 hrs by Annexin-V-FITC/propidium iodide staining based flow cytometry (reference value: 0.05%); assay type: functional; method in brief: as §2
[7] = tested on: HeLa; experiment: Induction of apoptosis in human HeLa cells assessed as gated cells at late apoptotic stage at 2.5 uM after 24 hrs by Annexin-V-FITC/propidium iodide staining based flow cytometry (reference value: 0.03%); assay type: functional; method in brief: as §2
[8] = tested on: HeLa; experiment: Induction of apoptosis in human HeLa cells assessed as apoptotic body formation at 7.5 uM after 48 hrs by Hoechst 33342 staining based fluorescence microscopic method; assay type: functional, cell-based; method in brief: as §3
[9] = tested on: HeLa; experiment: Induction of apoptosis in human HeLa cells assessed as total cells at viable stage at 7.5 uM after 24 hrs by Annexin-V-FITC/propidium iodide staining based flow cytometry (reference value: 96.16%); assay type: functional; method in brief: as §2
[10] = tested on: HeLa; experiment: Induction of apoptosis in human HeLa cells assessed as gated cells at early apoptotic stage at 5 uM after 24 hrs by Annexin-V-FITC/propidium iodide staining based flow cytometry (reference value: 0.04%); assay type: functional; method in brief: as §2
[11] = tested on: HeLa; experiment: Induction of apoptosis in human HeLa cells assessed as gated cells at necrotic stage at 2.5 uM after 24 hrs by Annexin-V-FITC/propidium iodide staining based flow cytometry (reference value: 0.05%); assay type: functional; method in brief: as §2
[12] = tested on: HeLa; experiment: Cell cycle arrest in human HeLa cells assessed as accumulation at S phase at 2.5 uM after 24 hrs by propidium iodide staining based flow cytometry (reference value: 18.92%); assay type: functional
[13] = tested on: HeLa; experiment: Cell cycle arrest in human HeLa cells assessed as accumulation at G1 phase at 7.5 uM after 24 hrs by propidium iodide staining based flow cytometry (reference value: 56.72%); assay type: functional
[14] = tested on: HeLa; experiment: Induction of apoptosis in human HeLa cells assessed as gated cells at viable stage at 2.5 uM after 24 hrs by Annexin-V-FITC/propidium iodide staining based flow cytometry (reference value: 99.88%); assay type: functional; method in brief: as §2
[15] = tested on: HeLa; experiment: Induction of apoptosis in human HeLa cells assessed as total cells at necrotic stage at 7.5 uM after 24 hrs by Annexin-V-FITC/propidium iodide staining based flow cytometry (reference value: 0.05%); assay type: functional; method in brief: as §2
[16] = tested on: HeLa; experiment: Induction of apoptosis in human HeLa cells assessed as gated cells at viable stage at 5 uM after 24 hrs by Annexin-V-FITC/propidium iodide staining based flow cytometry (reference value: 99.88%); assay type: functional; method in brief: as §2
[17] = tested on: HeLa; experiment: Cell cycle arrest in human HeLa cells assessed as accumulation at S phase at 7.5 uM after 24 hrs by propidium iodide staining based flow cytometry (reference value: 18.92%); assay type: functional
[18] = tested on: HeLa; experiment: Induction of apoptosis in human HeLa cells after 24 hrs by Annexin-V-FITC/propidium iodide staining based flow cytometry; assay type: functional, cell-based; method in brief: as §2
[19] = tested on: HeLa; experiment: Induction of apoptosis in human HeLa cells assessed as total cells at early apoptotic stage at 5 uM after 24 hrs by Annexin-V-FITC/propidium iodide staining based flow cytometry (reference value: 0.04%); assay type: functional; method in brief: as §2
[20] = tested on: A549; experiment: Cytotoxicity against human A549 cells assessed as growth inhibition at 10 uM after 72 hrs by SRB assay relative to control; assay type: functional; settings: A549, 72 h, read-out: GI
Method in brief: (§4)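 SRB single-dose screen at 10 μM on 293T, A549, Hela and MCF-7 cells. Results reported as percent inhibitory ratio (mean ± SD).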

[21] = tested on: HeLa; experiment: Cell cycle arrest in human HeLa cells assessed as accumulation at G2 phase at 7.5 uM after 24 hrs by propidium iodide staining based flow cytometry (reference value: 24.36%); assay type: functional
[22] = tested on: HeLa; experiment: Induction of apoptosis in human HeLa cells assessed as total cells at early apoptotic stage at 2.5 uM after 24 hrs by Annexin-V-FITC/propidium iodide staining based flow cytometry (reference value: 0.04%); assay type: functional; method in brief: as §2
[23] = tested on: HeLa; experiment: Induction of apoptosis in human HeLa cells assessed as total cells at late apoptotic stage at 7.5 uM after 24 hrs by Annexin-V-FITC/propidium iodide staining based flow cytometry (reference value: 0.03%); assay type: functional; method in brief: as §2
[24] = tested on: HeLa; experiment: Cytotoxicity against human HeLa cells after 72 hrs by SRB assay; assay type: functional, cell-based; method in brief: as §1
[25] = tested on: HeLa; experiment: Cell cycle arrest in human HeLa cells assessed as accumulation at G2 phase at 5 uM after 24 hrs by propidium iodide staining based flow cytometry (reference value: 24.36%); assay type: functional
[26] = tested on: HeLa; experiment: Induction of apoptosis in human HeLa cells assessed as gated cells at late apoptotic stage at 5 uM after 24 hrs by Annexin-V-FITC/propidium iodide staining based flow cytometry (reference value: 0.03%); assay type: functional; method in brief: as §2
[27] = tested on: HeLa; experiment: Cytotoxicity against human HeLa cells assessed as growth inhibition at 10 uM after 72 hrs by SRB assay relative to control; assay type: functional; settings: read-out: GI; method in brief: as §4
[28] = tested on: HeLa; experiment: Induction of apoptosis in human HeLa cells assessed as gated cells at viable stage at 7.5 uM after 24 hrs by Annexin-V-FITC/propidium iodide staining based flow cytometry (reference value: 99.88%); assay type: functional; method in brief: as §2
[29] = tested on: HeLa; experiment: Induction of apoptosis in human HeLa cells assessed as gated cells at early apoptotic stage at 7.5 uM after 24 hrs by Annexin-V-FITC/propidium iodide staining based flow cytometry (reference value: 0.04%); assay type: functional; method in brief: as §2
[30] = tested on: MCF7; experiment: Cytotoxicity against human MCF7 cells assessed as growth inhibition at 10 uM after 72 hrs by SRB assay relative to control; assay type: functional; settings: MCF7, 72 h, read-out: GI; method in brief: as §4
[31] = tested on: HeLa; experiment: Induction of apoptosis in human HeLa cells assessed as gated cells at early apoptotic stage at 2.5 uM after 24 hrs by Annexin-V-FITC/propidium iodide staining based flow cytometry (reference value: 0.04%); assay type: functional; method in brief: as §2

CCNCc1cn(-c2ccccc2)nc1C1=CC[C@H]2[C@@H]3CC=C4C[C@@H](O)CC[C@]4(C)[C@H]3CC[C@]12C
IC50 [1]: 2.53 µM | Activity [2]: 80.32% | Activity [3]: Active | Activity [4]: 0.16% | Activity [5]: 53.13% | Activity [6]: 3.79% | Activity [7]: 0.16% | Activity [8]: Active | Activity [9]: 78.35% | Activity [10]: 2.41% | Activity [11]: 1.31% | Activity [12]: 19.8% | Activity [13]: 49.92% | Activity [14]: 97.93% | Activity [15]: 2.79% | Activity [16]: 93.44% | Activity [17]: 24.77% | Activity [18]: Dose-dependent effect | Activity [19]: 2.08% | inhibition of growth at 10 µM [20]: 91.3% | Activity [21]: 25.31% | Activity [22]: 0.58% | Activity [23]: 0.9% | IC50 [24]: 0.53 µM | Activity [25]: 22.53% | Activity [26]: 0.36% | inhibition of growth at 10 µM [27]: 92.8% | Activity [28]: 87.49% | Activity [29]: 8.37% | inhibition of growth at 10 µM [30]: 89.3% | Activity [31]: 0.59%
